Measurements as given in ChEMBL document CHEMBL4689842, “EUbOPEN Chemogenomics Library wave 1” (2021).
Values joined by “and” are separate entries in the source; they are usually repeats but may differ in a detail not shown here. Identical values can stand only once.

Columns and labels:
Format in all cases: toxicity, cell-based
[1] = system: Fibroblast; assay: Incucyte cell viability with human fibroblast; details: 10 µM, compound concentration 10 uM; also: filed as whole numbers so only -1 and 0 and 1 occur
[2] = system: HEK-293T; assay: Multiplex assay against HEK293T; details: human, 10 µM, compound concentration 10 uM;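 as to Population Tubulin-Different-Phenotype (%): share of the cells with healthy nuclei that show this phenotype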
Summary of the method: (§1)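 Phenotypes for tubulin, mitochondrial mass and membrane permeability are expressed as per cents of healthy-nucleus cells. Cells were stained live at seeding with Hoechst33342, BioTracker Green Microtubule Cytoskeleton Dye, MitoTracker Red and Annexin V Alexa Fluor 680, then imaged after compound addition on a CQ1 microscope at 37°C and 5% CO2. Machine-learning gating in CellPathfinder separated Hoechst high-intensity objects from normal cells, divided normal cells by nuclear state (healthy, pyknosed, fragmented) and divided pyknosed cells into mitotic or apoptotic.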

[3] = system: U2OS; assay: Incucyte cell viability with U2OS; details: human, 10 µM, compound concentration 10 uM; also: filed as whole numbers so only -1 and 0 and 1 occur
[4] = system: HEK-293T; assay: Incucyte cell viability with HEK293T; details: human, 10 µM, compound concentration 10 uM; also: filed as whole numbers so only -1 and 0 and 1 occur
[5] = system: U2OS; assay: Multiplex assay against U2OS; details: human, 12 h, 10 µM, compound concentration 10 uM; summary of the method: as §1
[6] = 6 h, replicate number 1, timepoint 6 hours
[7] = 12 h, replicate number 1, timepoint 12 hours
[8] = 18 h, replicate number 1, timepoint 18 hours
[9] = 24 h, replicate number 1, timepoint 24 hours
[10] = 0 h, replicate number 1, timepoint 0 hours

## CCN(CC)S(=O)(=O)Nc1cccc(-c2ccc3c(NC(=O)C4CC4)n[nH]c3c2)c1
[1]; [6]
  Growth Rate: 0
[1]; [7]
  Growth Rate: 0
[1]; [8]
  Growth Rate: 0
[1]; [9]
  Growth Rate: 0
[2]; 12 h, replicate 1
  Population Apoptotic (%): 14% and 17%
  Population Fragmented Nuclei (%): 23% and 22%
  Population Healthy Nuclei (%): 31% and 60%
  Population Hoechst High Intensity Objects (%): 17% and 14%
  Population Membrane Permeable-Phenotype (%): 7% and 4%
  Population Mitochondria Different-Phenotype (%): 5% and 3%
  Population Mitotic Cells (%): 85% and 82%
  Population Normal (%): 82% and 85%
  Population Pyknosed Nuclei (%): 45% and 17%
  Population Tubulin-Different-Phenotype (%): 6% and 1%
  Total Cell Count: 531 and 471
[2]; 12 h, replicate 2
  Population Apoptotic (%): 13% and 5%
  Population Healthy Nuclei (%): 76% and 84%
  Population Hoechst High Intensity Objects (%): 4% and 2%
  Population Membrane Permeable-Phenotype (%): 1% and 0%
  Population Mitotic Cells (%): 86% and 94%
  Population Normal (%): 95% and 97%
  Population Tubulin-Different-Phenotype (%): 10% and 4%
  Total Cell Count: 940 and 1848
[2]; 24 h, replicate 1
  Population Apoptotic (%): 19% and 16%
  Population Fragmented Nuclei (%): 22% and 21%
  Population Healthy Nuclei (%): 34% and 70%
  Population Hoechst High Intensity Objects (%): 14% and 9%
  Population Membrane Permeable-Phenotype (%): 7% and 8%
  Population Mitotic Cells (%): 80% and 83%
  Population Normal (%): 85% and 90%
  Total Cell Count: 487 and 501
[2]; 24 h, replicate 2
  Population Apoptotic (%): 4% and 8%
  Population Healthy Nuclei (%): 67% and 71%
  Population Hoechst High Intensity Objects (%): 4% and 6%
  Population Membrane Permeable-Phenotype (%): 2% and 1%
  Population Mitochondria Different-Phenotype (%): 22%
  Population Mitotic Cells (%): 95% and 91%
  Population Normal (%): 95% and 93%
[3]; [10]
  Growth Rate: 0
[3]; [6]
  Growth Rate: 0
[3]; [7]
  Growth Rate: 0
[3]; [8]
  Growth Rate: 0
[3]; [9]
  Growth Rate: 0
[4]; [10]
  Growth Rate: 0
[4]; [6]
  Growth Rate: 0
[4]; [7]
  Growth Rate: 0
[4]; [8]
  Growth Rate: 0
[4]; [9]
  Growth Rate: 0
[5]; replicate 1
  Population Apoptotic (%): 45% and 28%
  Population Fragmented Nuclei (%): 7% and 4%
  Population Healthy Nuclei (%): 83% and 87%
  Population Hoechst High Intensity Objects (%): 2% and 3%
  Population Membrane Permeable-Phenotype (%): 16% and 7%
  Population Mitochondria Different-Phenotype (%): 10% and 26%
  Population Mitotic Cells (%): 55% and 71%
  Population Normal (%): 97% and 96%
  Population Pyknosed Nuclei (%): 9% and 8%
  Population Tubulin-Different-Phenotype (%): 8% and 17%
  Total Cell Count: 177 and 289
[5]; replicate 2
  Population Apoptotic (%): 0% and 16%
  Population Fragmented Nuclei (%): 9% and 8%
  Population Healthy Nuclei (%): 80% and 85%
